ChEMBL document CHEMBL1131137, “New platelet fibrinogen receptor glycoprotein IIb-IIIa antagonists: orally active series of N-alkylated amidines with a 6,6-bicyclic template” (J Med Chem, 1998)
Values after ≈ are worked out from the molar mass of the structure shown.

Tests used:
[1] = Concentration in plasma 1 hr after oral administration; type: ADME, cell-free; conditions: read-out: Plasma level
Summary of the method: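 Male guinea pigs starved overnight, given prodrug orally at 37 μmol/kg in saline with 0.5% Tween 80. PPP taken 1 h post-dose under pentobarbital. Bioassay: treated PPP diluted with donor PPP, mixed with donor PRP, and aggregation to 5 μM ADP read against a standard curve of PPP spiked with the active acid.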

Cavia porcellus [2] = assay: Inhibition of ex vivo platelet aggregation induced by 5 uM Adenosine diphosphate (ADP) 1 hour after oral administration.; type: functional
Summary of the method: (§1)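 Fasted male guinea pigs dosed orally at 37 μmol/kg in saline with 0.5% Tween 80, then anesthetized with pentobarbital at 1 h and bled. PRP adjusted to 3.0 × 10⁸/mL, preincubated 2 min, and aggregated with ADP (final 5 μM). Inhibition relative to three vehicle-treated controls per experiment; mean of three animals.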

[3] = Solubility in saline.; type: physicochemical; conditions: read-out: S
Summary of the method: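 Solubility in saline determined by UV spectrophotometry.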

Cavia porcellus [4] = organism: Cavia porcellus; assay: In vitro inhibition of guinea pig Platelet-rich plasma (PRP) aggregation induced by 5 uM ADP; type: functional
[5] = target: Integrin alpha-IIb/beta-3 (Homo sapiens, UniProt P05106+P08514); assay: Inhibition of Fibrinogen binding to Immobilized Human Fibrinogen Receptor.; type: protein-complex assay
Summary of the method: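 Human platelet GPIIb-IIIa purified (ConA-, heparin-Sepharose, Sephacryl S-300) and coated at 1.5 μg/mL in TBS with 0.0005% Triton, 24 h at 4 °C, then blocked with 3.5% BSA. Compound plus biotinylated fibrinogen (2 μg/mL before 1:1 mixing) incubated 24 h at room temperature. Detection by peroxidase-streptavidin and o-phenylenediamine, A490.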

Homo sapiens = organism: Homo sapiens; assay: In vitro inhibition of human Platelet-rich plasma (PRP) aggregation induced by 5 uM ADP; type: functional
Summary of the method: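 PRP prepared by 120g 15-min spin of citrated venous blood (3.8% citrate, 1:9) from anesthetized male guinea pigs or male human volunteers, adjusted to 2.5–3.0 × 10⁸ platelets/mL with PPP. PRP warmed 2 min at 37 °C, compound or vehicle added, then 2 min later ADP (final 5 μM). Maximum aggregation compared with control; IC50 estimated.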

Cavia porcellus [6] = assay: Inhibition of ex vivo platelet aggregation induced by 5 uM Adenosine diphosphate (ADP) 1 hour after oral administration at the dose of 37umol/kg; type: functional; summary of the method: as §1

Sequence of Integrin alpha-IIb/beta-3 (P05106 27-788 limits assumed): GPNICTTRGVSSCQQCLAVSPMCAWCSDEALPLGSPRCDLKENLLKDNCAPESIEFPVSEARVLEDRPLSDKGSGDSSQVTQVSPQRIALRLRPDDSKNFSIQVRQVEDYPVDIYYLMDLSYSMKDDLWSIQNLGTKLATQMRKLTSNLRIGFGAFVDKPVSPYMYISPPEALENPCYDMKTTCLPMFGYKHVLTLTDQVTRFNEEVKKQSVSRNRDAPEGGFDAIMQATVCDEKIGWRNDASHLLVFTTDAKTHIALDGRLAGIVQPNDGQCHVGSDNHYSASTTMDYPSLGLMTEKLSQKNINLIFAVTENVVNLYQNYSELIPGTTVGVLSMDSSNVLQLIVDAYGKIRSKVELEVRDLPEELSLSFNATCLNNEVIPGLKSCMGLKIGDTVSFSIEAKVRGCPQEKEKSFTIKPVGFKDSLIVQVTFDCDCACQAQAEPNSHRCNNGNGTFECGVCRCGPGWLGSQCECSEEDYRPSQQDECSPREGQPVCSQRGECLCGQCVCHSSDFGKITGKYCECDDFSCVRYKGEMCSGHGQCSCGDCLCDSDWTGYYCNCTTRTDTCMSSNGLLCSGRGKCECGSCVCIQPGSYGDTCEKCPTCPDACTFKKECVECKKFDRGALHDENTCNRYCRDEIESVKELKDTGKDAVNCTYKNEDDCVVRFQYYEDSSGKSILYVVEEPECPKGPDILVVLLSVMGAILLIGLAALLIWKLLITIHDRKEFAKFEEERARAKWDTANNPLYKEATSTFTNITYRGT
Sequence of Integrin alpha-IIb/beta-3 (P08514 32-887 limits assumed): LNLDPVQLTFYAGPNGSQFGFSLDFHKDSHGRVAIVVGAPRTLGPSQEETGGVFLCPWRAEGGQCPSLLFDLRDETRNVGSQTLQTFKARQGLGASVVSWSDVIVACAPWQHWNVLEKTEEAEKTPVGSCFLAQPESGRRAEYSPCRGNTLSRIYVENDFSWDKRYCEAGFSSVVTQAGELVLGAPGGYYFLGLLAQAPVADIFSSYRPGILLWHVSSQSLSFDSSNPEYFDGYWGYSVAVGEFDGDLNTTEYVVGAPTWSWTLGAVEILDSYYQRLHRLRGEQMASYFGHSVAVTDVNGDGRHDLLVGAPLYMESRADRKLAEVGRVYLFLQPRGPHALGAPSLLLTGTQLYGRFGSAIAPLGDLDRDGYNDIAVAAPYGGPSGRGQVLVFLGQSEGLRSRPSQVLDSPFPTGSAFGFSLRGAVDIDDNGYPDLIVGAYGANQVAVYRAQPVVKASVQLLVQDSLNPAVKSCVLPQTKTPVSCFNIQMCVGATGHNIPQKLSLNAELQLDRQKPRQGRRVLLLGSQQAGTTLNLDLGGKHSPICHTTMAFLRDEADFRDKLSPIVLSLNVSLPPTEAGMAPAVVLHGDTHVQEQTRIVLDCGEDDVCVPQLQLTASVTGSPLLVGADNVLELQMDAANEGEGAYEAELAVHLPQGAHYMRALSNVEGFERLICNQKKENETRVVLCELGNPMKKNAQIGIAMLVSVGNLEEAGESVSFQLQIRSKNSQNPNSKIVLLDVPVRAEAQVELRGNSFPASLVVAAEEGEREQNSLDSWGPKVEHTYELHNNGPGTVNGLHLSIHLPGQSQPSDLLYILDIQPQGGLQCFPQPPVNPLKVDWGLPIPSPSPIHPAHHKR
Sequence of Integrin alpha-IIb/beta-3 (P08514 891-1039 limits assumed): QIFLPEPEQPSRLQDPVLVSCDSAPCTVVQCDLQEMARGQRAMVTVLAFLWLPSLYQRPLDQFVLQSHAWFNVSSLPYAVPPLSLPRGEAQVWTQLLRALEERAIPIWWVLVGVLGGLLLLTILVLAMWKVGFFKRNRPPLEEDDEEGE

Row | SMILES | IC50 (Cavia porcellus [4]) | IC50 [5] | IC50 (Homo sapiens) | further results
1 | C#CCNC(=N)c1ccc(C(=O)Nc2ccc3c(c2)CC(CC(=O)OCC)CO3)cc1 (stereo not drawn) | – | – | – | concentration at 1 h [1]: 3800 nM; Inhibition (Cavia porcellus [2]): 99%; solubility [3]: 106000 µg/mL (≈ 253000 µM)
2 | C=CCNC(=N)c1ccc(C(=O)Nc2ccc3c(c2)CC(CC(=O)OCC)CC3)cc1 (stereo not drawn) | – | – | – | concentration at 1 h [1]: 380 nM; Inhibition (Cavia porcellus [2]): 21%
3 | NC(=NCc1ccco1)c1ccc(C(=O)Nc2ccc3c(c2)CC(CC(=O)O)CC3)cc1 (stereo not drawn) | 0.62 µM | 0.2 nM | – | –
4 | N=C(N)c1ccc(C(=O)Nc2ccc3c(c2)CC(CC(=O)O)CO3)cc1 (stereo not drawn) | – | 0.073 nM | 49 nM | –
5 | N=C(N)c1ccc(/C=C/c2ccc3c(c2)CC(CC(=O)O)CC3)cc1 (stereo not drawn) | 5 µM | – | – | –
6 | N=C(c1ccc(C(=O)Nc2ccc3c(c2)CC(CC(=O)O)CO3)cc1)N1CCOCC1 (stereo not drawn) | 0.23 µM | 0.098 nM | 66 nM | –
7 | CCC/N=C(\N)c1ccc(C(=O)Nc2ccc3c(c2)CC(CC(=O)OCC)CC3)cc1 (stereo not drawn) | – | – | – | concentration at 1 h [1]: < 180 nM; Inhibition (Cavia porcellus [2]): 3%
8 | CCCNC(=N)c1ccc(C(=O)Nc2ccc3c(c2)CC(CC(=O)O)CC3)cc1 (stereo not drawn) | 0.17 µM | 0.13 nM | 68 nM | –
9 | C#CCNC(=N)c1ccc(C(=O)Nc2ccc3c(c2)CC(CC(=O)O)CO3)cc1 (stereo not drawn) | 0.35 µM | 0.13 nM | 78 nM | –
10 | CCOC(=O)CC1COc2ccc(NC(=O)c3ccc(C(=N)N4CCOCC4)cc3)cc2C1 (stereo not drawn) | – | – | – | concentration at 1 h [1]: 8400 nM; Inhibition (Cavia porcellus [2]): 99%; solubility [3]: > 200000 µg/mL
11 | N=C(c1ccc(C(=O)Nc2ccc3c(c2)CC(CC(=O)O)CC3)cc1)N1CCOCC1 (stereo not drawn) | 0.19 µM | 0.15 nM | 80 nM | –
12 | C#CC/N=C(\N)c1ccc(C(=O)Nc2ccc3c(c2)CC(CC(=O)O)CC3)cc1 (stereo not drawn) | 0.3 µM | 0.16 nM | 100 nM | –
13 | N=C(N)c1ccc(COc2ccc3ccc(CC(=O)O)cc3c2)cc1 | > 1000 µM | – | – | –
14 | C#CCNC(=N)c1ccc(C(=O)Nc2ccc3c(c2)CC(CC(=O)OCC)CC3)cc1 (stereo not drawn) | – | – | – | concentration at 1 h [1]: 1000 nM; Inhibition (Cavia porcellus [2]): 99%; solubility [3]: 1500 µg/mL (≈ 3590 µM)
15 | N=C(N)c1ccc(C(=O)Nc2ccc3c(c2)CN(CC(=O)O)CC3)cc1 | 6.6 µM | – | 290 nM | –
16 | N=C(N)c1ccc(COc2ccc3c(c2)CC(CC(=O)O)CC3)cc1 (stereo not drawn) | – | – | 1500 nM | –
17 | C=CCNC(=N)c1ccc(C(=O)Nc2ccc3c(c2)CC(CC(=O)O)CC3)cc1 (stereo not drawn) | 0.49 µM | 0.26 nM | – | –
18 | N=C(N)c1ccc(C(=O)Nc2ccc3c(c2)CC(CC(=O)O)CC3)cc1 (stereo not drawn) | 0.37 µM | 0.12 nM | 57 nM | inhibition in vivo at 37 µmol/kg (Cavia porcellus [6]): 8%
19 | CCOC(=O)CC1CCc2ccc(NC(=O)c3ccc(C(=N)N)cc3)cc2C1 (stereo not drawn) | – | – | – | inhibition in vivo at 37 µmol/kg (Cavia porcellus [6]): 41%; solubility [3]: 260 µg/mL (≈ 685 µM)
20 | CCOC(=O)CC1CCc2ccc(NC(=O)c3ccc(C(=N)NCc4ccco4)cc3)cc2C1 (stereo not drawn) | – | – | – | concentration at 1 h [1]: 850 nM; Inhibition (Cavia porcellus [2]): 91%; solubility [3]: 1060 µg/mL (≈ 2310 µM)
21 | N=C(c1ccc(C(=O)Nc2ccc3c(c2)C[C@@H](CC(=O)O)CO3)cc1)N1CCOCC1 | 0.11 µM | 0.12 nM | 35 nM | –
22 | N=C(N)c1ccc(CCc2ccc3c(c2)CC(CC(=O)O)CC3)cc1 (stereo not drawn) | – | – | 370 nM | –
23 | N=C(c1ccc(C(=O)Nc2ccc3c(c2)C[C@H](CC(=O)O)CO3)cc1)N1CCOCC1 | – | 2.6 nM | 360 nM | –
24 | CN(C(=O)c1ccc(C(=N)N)cc1)c1ccc2c(c1)CC(CC(=O)O)CC2 (stereo not drawn) | 1.8 µM | – | 200 nM | –
25 | CCOC(=O)CC1COc2ccc(NC(=O)c3ccc(C(=N)N)cc3)cc2C1 (stereo not drawn) | – | – | – | inhibition in vivo at 37 µmol/kg (Cavia porcellus [6]): 40%; solubility [3]: 410 µg/mL (≈ 1070 µM)
26 | CCOC(=O)CC1CCc2ccc(NC(=O)c3ccc(C(=N)N4CCOCC4)cc3)cc2C1 (stereo not drawn) | – | – | – | concentration at 1 h [1]: 7300 nM; Inhibition (Cavia porcellus [2]): 98%; solubility [3]: > 200000 µg/mL
27 | N=C(N)c1ccc(NC(=O)c2ccc3c(c2)CC(CC(=O)O)CC3)cc1 (stereo not drawn) | 0.23 µM | – | 46 nM | –
